According to ChEMBL document CHEMBL1126749, “Synthesis and structure-activity relationships of nonpeptide, potent triazolone-based angiotensin II receptor antagonists” (J Med Chem, 1993):

How the values were obtained:
[1] = target: T1, Type-1 angiotensin II receptor B (Rattus norvegicus, UniProt P29089); test: Inhibition of [125I]angiotensin-II binding to the angiotensin II receptor type 1 in rat uterine membranes; assay type: cell membranes, Membrane
T1 sequence (P29089 whole entry): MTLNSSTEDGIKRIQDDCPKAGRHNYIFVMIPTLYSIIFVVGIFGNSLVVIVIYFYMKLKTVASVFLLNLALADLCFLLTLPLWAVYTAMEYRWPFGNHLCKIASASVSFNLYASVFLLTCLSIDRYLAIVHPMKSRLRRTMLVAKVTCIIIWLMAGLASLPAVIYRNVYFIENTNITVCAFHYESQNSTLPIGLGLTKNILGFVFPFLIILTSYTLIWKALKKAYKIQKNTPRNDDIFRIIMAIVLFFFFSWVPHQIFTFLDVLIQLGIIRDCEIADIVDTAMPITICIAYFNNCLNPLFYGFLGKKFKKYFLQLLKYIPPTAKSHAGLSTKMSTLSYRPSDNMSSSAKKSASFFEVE

[2] = target: Angiotensin II receptor (Oryctolagus cuniculus); test: Antagonism of angiotensin-II mediated contraction of rabbit aortic rings expressed as pA2 (in vitro)
[3] = test system: Rattus norvegicus; test: In vivo inhibition of pressor response to AII in rats following intragastric administration; assay type: functional; conditions: po, read-out: ID50 (the source's name)
In short: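 Male Sprague-Dawley rats anesthetized with methohexital 30 mg/kg ip. Femoral artery and vein catheterized, restrained, and allowed 3 h recovery. Arterial pressure recorded continuously, 1 h baseline, then AII infused at 50 ng/kg/min iv. Compound given intragastrically at 1-10 mg/kg. Change in mean arterial pressure compared at time points before and after dosing.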

SMILES	IC50 [1] [nM]	pA2 [2]	ED50 [3] [mg/kg]
CCCCc1nn(CC2CC2)c(=O)n1Cc1ccc(-c2ccccc2-c2nn[nH]n2)cc1	15		
CCCCc1nn(CC(OCC(=O)OCC)c2ccccc2)c(=O)n1Cc1ccc(-c2ccccc2-c2nn[nH]n2)cc1 (stereo not given)	180	8.3	
CCCCc1nn(Cc2ccccc2)c(=O)n1Cc1ccc(-c2ccccc2-c2nn[nH]n2)cc1	16	8.1	
CCCCc1nn(CCC(C)CC(C)(C)C)c(=O)n1Cc1ccc(-c2ccccc2-c2nn[nH]n2)cc1 (stereo not given)	35	7.9	
CCCCc1nn(CC(OCC)c2ccccc2)c(=O)n1Cc1ccc(-c2ccccc2-c2nn[nH]n2)cc1 (stereo not given)	15		
CCCCc1nn(C(C)C)c(=O)n1Cc1ccc(-c2ccccc2-c2nnn[nH]2)cc1	20		
CCCCc1nn(CC(OCCC)c2ccccc2)c(=O)n1Cc1ccc(-c2ccccc2-c2nn[nH]n2)cc1 (stereo not given)	45	8.1	
CCCCc1nn(CC(=O)OCC)c(=O)n1Cc1ccc(-c2ccccc2-c2nn[nH]n2)cc1	9	7.8	
CCCCc1nn(CCC)c(=O)n1Cc1ccc(-c2ccccc2-c2nn[nH]n2)cc1	15	8.2	
CCCCc1nnc(O)n1Cc1ccc(-c2ccccc2C(=O)O)cc1	1500	5.5	
CCCCc1nn(CCCCC(=O)OC)c(=O)n1Cc1ccc(-c2ccccc2-c2nn[nH]n2)cc1	4.4		
CCCCc1nn(CC(OC)c2ccccc2)c(=O)n1Cc1ccc(-c2ccccc2-c2nn[nH]n2)cc1 (stereo not given)	12	7.8	
CCCCc1nn(CCCc2ccccc2)c(=O)n1Cc1ccc(-c2ccccc2-c2nn[nH]n2)cc1	18	8	
CCCCc1nnc(O)n1Cc1ccc(-c2ccccc2-c2nn[nH]n2)cc1	42	7.1	
CCCCc1nn(CC(=O)c2cc(OC)ccc2OC)c(=O)n1Cc1ccc(-c2ccccc2-c2nn[nH]n2)cc1	21	8	
CCCCc1nn(C(CC(=O)OCC)C(=O)c2ccccc2)c(=O)n1Cc1ccc(-c2ccccc2-c2nn[nH]n2)cc1 (stereo not given)	36	7.8	
CCCCCCn1nc(CCCC)n(Cc2ccc(-c3ccccc3-c3nn[nH]n3)cc2)c1=O	8.7	8.9	
CCCCc1nn(C(Cc2ccccc2)C(=O)c2ccccc2)c(=O)n1Cc1ccc(-c2ccccc2-c2nn[nH]n2)cc1 (stereo not given)	5800		
CCCCCCCCn1nc(CCCC)n(Cc2ccc(-c3ccccc3-c3nn[nH]n3)cc2)c1=O	170	8.5	
CCCCc1nn(CC(OCC(=O)O)c2ccccc2)c(=O)n1Cc1ccc(-c2ccccc2-c2nn[nH]n2)cc1 (stereo not given)	30		

SMILES	IC50 [1] [nM]	pA2 [2]	ED50 [3] [mg/kg]
CCCCc1nn(CC(=O)OC(C)(C)C)c(=O)n1Cc1ccc(-c2ccccc2-c2nn[nH]n2)cc1	16	7.1	
CCCCc1nn(C(C)CC)c(=O)n1Cc1ccc(-c2ccccc2-c2nn[nH]n2)cc1 (stereo not given)	10	8.7	
CCCCc1nn(CC(O)c2ccccc2)c(=O)n1Cc1ccc(-c2ccccc2-c2nn[nH]n2)cc1 (stereo not given)	3.6	8.3	
CCCCc1nn(CC(OCc2ccccc2)c2ccccc2)c(=O)n1Cc1ccc(-c2ccccc2-c2nn[nH]n2)cc1 (stereo not given)	280	7.7	
CCCCc1nn(CC(=O)c2ccccc2)c(=O)n1Cc1ccc(-c2ccccc2-c2nn[nH]n2)cc1	7.9		
CCCCc1nn(CCCC)c(=O)n1Cc1ccc(-c2ccccc2-c2nnn[nH]2)cc1	5.1		2.1
CCCCc1nn(C/C=C/c2ccccc2)c(=O)n1Cc1ccc(-c2ccccc2-c2nn[nH]n2)cc1	290		
CCCCc1nn(CCCC)c(=O)n1Cc1ccc(-c2ccccc2C(=O)O)cc1	101	7	
CCCCc1nn(CCCCC(=O)O)c(=O)n1Cc1ccc(-c2ccccc2-c2nn[nH]n2)cc1	12	8	
CCCCCn1nc(CCCC)n(Cc2ccc(-c3ccccc3-c3nn[nH]n3)cc2)c1=O	5.6	9	
CCCCc1nn(CCC2CCCCC2)c(=O)n1Cc1ccc(-c2ccccc2-c2nn[nH]n2)cc1	18	7.9	
CCCCc1nn(CC(=O)C23C[C@H]4C[C@@H](C2)C[C@@H](C3)C4)c(=O)n1Cc1ccc(-c2ccccc2-c2nn[nH]n2)cc1	25	8.1	
CCCCc1nn(Cc2ccc3ccccc3c2)c(=O)n1Cc1ccc(-c2ccccc2-c2nn[nH]n2)cc1	280	6.5	
CCCCc1nn(C(C)(C)C(=O)c2ccccc2)c(=O)n1Cc1ccc(-c2ccccc2-c2nn[nH]n2)cc1	43	7.7	
CCCCc1nn(CCCCCC(=O)OCC)c(=O)n1Cc1ccc(-c2ccccc2-c2nn[nH]n2)cc1	9.8	7.6	
CCCCc1nn(CCCCCC(=O)O)c(=O)n1Cc1ccc(-c2ccccc2-c2nn[nH]n2)cc1	17	8.7	
CCCCc1nn(CC(O)c2cc(OC)ccc2OC)c(=O)n1Cc1ccc(-c2ccccc2-c2nn[nH]n2)cc1 (stereo not given)	22	8.1	
CCCCc1nn(CC(=O)O)c(=O)n1Cc1ccc(-c2ccccc2-c2nn[nH]n2)cc1	91	7.8	
CCCCc1nn(CCc2ccccc2)c(=O)n1Cc1ccc(-c2ccccc2-c2nn[nH]n2)cc1	3.1	9.8	
